Most compounds without a hit are left out; they make up all but 1.8% or so of the library.
CHRM5 PAM: human M5 muscarinic receptor positive allosteric modulators, primary screen, CHO-K1 cells, Fluo-8 calcium fluorescence; activation, % at 3 µM; CHO-K1 hM5, ACh EC20 PAM; 0% = ACh EC20, 100% = ACh EC100; actives 0.3% (n = 360,000);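 active = activation above the run cutoff, the mean activation of all test compounds plus 3 SD, cut at about 18% in these data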
Target sequence (P08912 whole entry, looked up): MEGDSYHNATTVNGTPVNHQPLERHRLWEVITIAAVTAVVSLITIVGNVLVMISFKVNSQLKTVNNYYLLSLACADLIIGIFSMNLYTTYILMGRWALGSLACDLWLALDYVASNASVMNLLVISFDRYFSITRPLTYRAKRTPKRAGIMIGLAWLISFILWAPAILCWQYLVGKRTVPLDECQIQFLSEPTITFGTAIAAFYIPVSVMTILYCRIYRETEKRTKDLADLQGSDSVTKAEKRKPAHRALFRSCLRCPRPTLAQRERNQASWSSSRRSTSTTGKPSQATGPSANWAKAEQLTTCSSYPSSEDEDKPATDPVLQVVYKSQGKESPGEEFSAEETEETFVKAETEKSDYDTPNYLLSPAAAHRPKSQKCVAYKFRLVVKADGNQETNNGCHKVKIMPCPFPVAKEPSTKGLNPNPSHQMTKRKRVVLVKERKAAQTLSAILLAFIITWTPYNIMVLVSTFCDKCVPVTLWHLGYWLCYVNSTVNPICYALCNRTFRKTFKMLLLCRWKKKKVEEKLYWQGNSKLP
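Measured by: Fluo-8 calcium fluorescence; material: human M5 receptor in CHO-K1 cells; schedule: Post-acetylcholine fluorescence recording 140 s; benchmarks: low control EC20 acetylcholine (0%), high control EC100 acetylcholine (100%); read-out: Max/basal fluorescence ratio as % of EC20–EC100 ACh window; compound: single dose, 3 µM nominal final test concentration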
CHRM5 agonist: human M5 muscarinic receptor agonists, primary screen, CHO-K1 cells, Fluo-8 calcium fluorescence. Muscarinic acetylcholine receptor M5 (Homo sapiens), P08912. CHO-K1 hM5 cells; 0% DMSO wells, 100% maximal acetylcholine response. activation, % at 3 µM. actives 0.19% (n = 360,000);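 active = activation above the run's mean over test compounds plus 3 SD, cut at about 23% in these data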;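 note: signal is peak over basal fluorescence ratio across the kinetic read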
CHRM4 agonist: human M4 muscarinic receptor agonists, primary screen, CHO-K1 cells, Fluo-8 calcium fluorescence; actives 0.14% (n = 360,000); CHO-K1 hM4/Gqi5; vehicle 0%, full acetylcholine response 100%; Muscarinic acetylcholine receptor M4 (Homo sapiens), P08173; activation, % at 3 µM;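 active = activation above the run mean over all test wells plus 3 SD, cut at about 32% in these data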;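 note: peak over basal fluorescence ratio per well then scaled between controls; 0% = DMSO wells and 100% = acetylcholine at EC100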
M4 antag: human M4 muscarinic receptor antagonists, primary screen, CHO cells, Fluo-8 calcium fluorescence. CHO-hM4 cells, ACh EC80. actives 0.73% (n = 360,000). AID 624125, 2012. Muscarinic acetylcholine receptor M4 (Homo sapiens), P08173. inhibition, % at 3 µM;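 active = inhibition above its plate's cutoff, the mean inhibition of sample wells plus 3 SD, cut at about 27% in these data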;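 note: 0% = acetylcholine EC80 with DMSO and 100% = DMSO without agonist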
CHRM4 PAM: human M4 muscarinic receptor positive allosteric modulators, primary screen, CHO-K1 cells, Fluo-8 calcium fluorescence; actives 0.4% (n = 360,000); activation, % at 3 µM; AID 624126, 2012; CHO-K1 hM4/Gqi5, ACh EC20; 0% = ACh EC20, 100% = maximal ACh; Muscarinic acetylcholine receptor M4 (Homo sapiens), P08173;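 active = activation above its plate's cutoff, the mean activation of sample wells plus 3 SD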
M5 antag: human M5 muscarinic receptor antagonists, primary screen, CHO cells, Fluo-8 calcium fluorescence | Muscarinic acetylcholine receptor M5 (Homo sapiens), P08912 | CHO-hM5 cells, ACh EC80 | inhibition, % at 3 µM | actives 0.59% (n = 360,000);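 active = inhibition above a per-plate cutoff, the mean of that plate's test compounds plus 3 SD, cut at about 27% in these data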;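 note: 0% = acetylcholine EC80 with DMSO and 100% = DMSO without agonist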
* hit, by the source's call.

SMILES | CHRM5 PAM | CHRM5 agonist | CHRM4 agonist | M4 antag | CHRM4 PAM | M5 antag
O=C(COC(=O)c1cc([N+](=O)[O-])ccc1NCCO)Nc1cccc(S(=O)(=O)N2CCCC2)c1 | -9 | -4 | 5 | 35* | -15 | 15
COc1ccc(NC(=O)c2cc(=O)c3ccccc3o2)cc1Cl | 12 | 0 | 6 | 18 | 23* | 21
COc1cc(C(C)=O)ccc1OCC(=O)Nc1ccc(Cl)c(S(=O)(=O)N2CCOCC2)c1 | -19 | 7 | 23 | -11 | -3 | 19
O=C(Cc1ccc(Cl)cc1Cl)Nc1ccncc1 | -6 | 2 | 13 | 5 | -1 | 10
COc1ccc(Nc2sc(C(=O)c3ccc(Cl)cc3)c(N)c2C(=O)Nc2ccccc2OC)cc1 | -3 | 39* | 74* | 50* | -28 | 22
Cc1ccc(N2CCN(C(C(=O)Nc3c(C)cccc3C)c3cc4ccccc4o3)CC2)cc1 (stereo unspecified) | 9 | -1 | 1 | -19 | 2 | -14
Cc1cc(=O)[nH]c(SCC(=O)N2CCN(C(c3ccccc3)c3ccccc3)CC2)n1 | -24 | -8 | 0 | 20 | -17 | 32*
CCN(Cc1ccccc1)C(=O)C1CCN(S(=O)(=O)c2ccc3c(c2)OCCO3)CC1 | -3 | 37* | 5 | -2 | 1 | 1
CCn1c(=O)c(=O)[nH]c2cc(C(=O)Nc3ccc(S(=O)(=O)N4CCCC4)cc3)ccc21 | -4 | 3 | 0 | 10 | 31* | -1
COc1ccccc1-c1csc(C(C)(O)c2cccc(F)c2)n1 (stereo unspecified) | -1 | -1 | -1 | -10 | 0 | 1
Cc1ccc(Cn2nnc3c(=O)[nH]c(C4CCN(S(=O)(=O)c5ccc(S(=O)(=O)NC6CC6)cc5)CC4)nc32)cc1 | 2 | -6 | 1 | 12 | -10 | 1
COc1ccc(S(=O)(=O)N2CCC(C(=O)Nc3ccc(S(=O)(=O)N4CCCC4)cc3)CC2)cc1OC | -3 | -4 | 2 | 11 | -5 | 13
CCC(=O)Nc1cccc2c1C(=O)N(C)C2=O | 3 | -2 | 0 | -6 | 10 | -9
Cc1cccc(C)c1C(=NCCN(C)C)c1ccccc1 | -31 | -18 | 3 | 11 | -44 | 48*
CCOc1ccc(NC(=NCc2ccc3c(c2)OCO3)SC2CC(=O)N(c3ccc(OCC)cc3)C2=O)cc1 (stereo unspecified) | 19* | -4 | 0 | 0 | 8 | -10
O=C(CC1C(=O)NCCN1Cc1ccc(-c2ccccc2)cc1)NCCCn1ccnc1 (stereo unspecified) | -6 | -5 | 0 | 8 | 15 | 7
O=C(COC(=O)C1CCCC1)NCc1ccc(Cl)cc1 | 2 | -3 | 1 | -5 | 1 | 3
CCOC1=C2CN(S(=O)(=O)c3ccc(C)cc3)[C@H](c3ccccc3)C[C@@H]2N(S(=O)(=O)c2ccccc2C)[C@H](c2ccccc2)C1 | 6 | 0 | 0 | -9 | 3 | -9
O=C(CN1C(=O)NC2(CCSC2)C1=O)NCc1ccccc1 (stereo unspecified) | 5 | -1 | 3 | -9 | 18* | 7
CC(NC(=O)/C(C#N)=C/c1ccc(C(=O)O)cc1)c1ccccc1 (stereo unspecified) | 18 | 0 | 0 | -17 | 7 | -8
COc1ccc2nc(C)cc(Nc3ccc(C)cc3)c2c1 | -4 | -3 | 1 | -1 | -5 | 5
CC(C)CNC(=O)C1(C)CCCCCN1C(=O)c1csnn1 (stereo unspecified) | 2 | 0 | 1 | -18 | 19* | 4
Cc1cc([N+](=O)[O-])ccc1NCc1ccccc1 | -21 | -7 | 11 | 16 | -15 | 12
Cc1cnc(NC(=O)NCC2CCCC(CNC(=O)Nc3ncc(C)s3)C2)s1 (stereo unspecified) | 27* | 2 | 20 | 9 | 48* | 17
O=C(O)COCC(=O)N1CCN(C(c2ccccc2)c2ccccc2)CC1 | -31 | -16 | 16 | 41* | -50 | 40*
SMILES | CHRM5 PAM | CHRM5 agonist | CHRM4 agonist | M4 antag | CHRM4 PAM | M5 antag
CN1CCN(C(=O)OCCOCCOC(=O)N2CCN(C)CC2)CC1 | -4 | 0 | 0 | -7 | 2 | 15
CC(=O)NCCNC(=O)c1ccc(CSc2nc3ccccc3s2)cc1 | 1 | -1 | 1 | 39* | -13 | -4
O=C(NC1CC2CCC(C1)N2C(=O)NCc1ccccc1)C1CC1 (stereo unspecified) | 2 | -6 | 1 | 30* | -16 | -3
CCOC(=O)c1ccc(C(=O)OCC)nc1 | 21* | -1 | 1 | -2 | 1 | -9
CC(CN1CCCCC1)OC(=O)C(C)(c1ccccc1)c1ccccc1 (stereo unspecified) | -54 | -12 | -1 | 20 | -18 | 40*
COCCCN1CN(S(=O)(=O)c2ccc(C)cc2C)c2nc3ccccc3nc21 | 21* | 0 | 4 | -9 | 4 | -7
O=C(NCc1ccccc1)c1ccccc1NC(=O)C1CCCCC1 | -1 | -3 | 7 | -4 | -3 | 0
CN(CCN(C)C(C)(C)C)C(=O)C(c1ccccc1)c1ccccc1 | -35 | -20 | 1 | 91* | -55 | 31*
CCN(CC)S(=O)(=O)c1ccc(N2CCN(c3ccccc3OC)CC2)c(N)c1 | -16 | 7 | 18 | 20 | -15 | 30*
O=S(=O)(/N=S1\CC=CCN1S(=O)(=O)c1ccccc1)c1ccccc1 (stereo unspecified) | 3 | 34* | 60* | 14 | -6 | 14
CC(NC(=O)c1ccccc1)C(=O)OCn1nnc2ccccc2c1=O (stereo unspecified) | 20* | -4 | 1 | -14 | 12 | -8
O=C(Cc1ccccc1)NCCc1ccc(Cl)cc1Cl | -10 | -3 | 0 | -15 | 2 | 8
CSc1ccc(CNC(=O)C2(C)CCCN2CC(C)C)cc1 (stereo unspecified) | -1 | -2 | -1 | -7 | 2 | 2
Cc1cc(C(=O)NC2CCCc3c2cnn3-c2ccc(C(C)(C)C)cc2)nn1C (stereo unspecified) | -16 | -1 | 12 | 20 | -9 | 35*
Cc1ccc(F)cc1NC(=O)CSc1n[nH]c(N)n1 | 2 | 2 | 0 | 10 | 7 | 3
COc1cccc(CNC(=O)C(C)n2ccc3cc(S(=O)(=O)N4CCCCCC4)ccc32)c1 (stereo unspecified) | -3 | -1 | 3 | 4 | -11 | 4
CCN1CCN(c2ccc(NC(=O)c3cccc(S(=O)(=O)N4CCCC4)c3)cc2)CC1 | -34 | -10 | 1 | 26 | -11 | 50*

Assay outcomes as filed in PubChem.
